The source of these data is ChEMBL document CHEMBL4028901, “Novel Antitubercular 6-Dialkylaminopyrimidine Carboxamides from Phenotypic Whole-Cell High Throughput Screening of a SoftFocus Library: Structure-Activity Relationship and Target Identification Studies” (J Med Chem, 2017).

The term logD denotes lipophilicity at a set pH, counting ionised and neutral species. In general, IC50 refers to the midpoint of a concentration-inhibition curve. As usually defined, the MIC99 is an inhibitory concentration at the 99% level, which refers to growth in some studies and to a panel of isolates in others. Broadly, the Vd is a proportionality between amount in the body and measured concentration, not a real space. The term Cmax denotes the peak of the concentration-time curve. Broadly, the Tmax is the time from dosing to the highest level. By AUC is commonly meant concentration integrated over time.

Series [1] is described as follows: Lipophilicity, log P of the compound at 100 uM at pH 7.4 after 3 hrs by shake-flask method. The note with it: buffer. In kind it is physicochemical. Summed up:
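Shake-flask method run in triplicate. A 10 mM stock was spiked into a 1:1 mixture of phosphate buffer (pH 7.4) and n-octanol, then shaken at 1500 rpm on an orbital shaker for 3 h at room temperature.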

The next series has as its system Vero. The series is described as follows: Cytotoxicity against African green monkey Vero cells assessed as reduction in cell viability by MTT assay. In kind it is cell-based. The note with it: Chlorocebus sabaeus. Summed up: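 MTT assay in Vero cells, samples in triplicate on one occasion. Stocks at 20 mg/mL in DMSO, diluted in complete medium as 10-fold serial dilutions over 6 concentrations. Emetine used as reference. IC50 derived by non-linear dose-response curve fitting.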
A general note: Formazan colour is commonly taken as a measure of viable cells.

Series [2] relates to Mycobacterium tuberculosis. The series is described as follows: Antibacterial activity against cytochrome bd oxidase knockout GFP-fused Mycobacterium tuberculosis H37RvMA grown in 7H9/GLU/ADC medium measured on day 7 and day 14 post inoculation by fluorescence plate reader assay. It is filed as functional.
Series [3] can be described thus: Kinetic solubility of the compound in fasted-state simulated intestinal fluid at 10 to 220 uM at pH 6.5 after 2 hrs by shake flask method. In kind it is physicochemical. The note with it: read-out: Kinetic_solubility. Summed up: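 Miniaturised shake flask. 10 mM DMSO stocks spiked 1:50 into duplicate FaSSIF (pH 6.5), 2% final DMSO. Shaken 2 h at 25 °C, filtered, analysed by HPLC-DAD against calibration standards (10–220 μM).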

In series [4] the test system is Mycobacterium tuberculosis. The series can be described thus: Antibacterial activity against Mycobacterium tuberculosis H37RvMA grown in GAST/Fe medium measured 7 to 14 days post inoculation by broth microdilution method. In kind it is functional. In short, it runs like this:
(§1)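 H37RvMa grown to OD600 0.6–0.7, diluted 1:100 in GAST/Fe. Compounds two-fold serially diluted from a top concentration of 640 μM, in duplicate. Incubated at 37 °C with humidification.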
For orientation: In broth dilution the organism is exposed to a series of concentrations in liquid medium.

Series [5] deals with Mycobacterium tuberculosis. The series is described as follows: Antibacterial activity against Mycobacterium tuberculosis H37RvMA grown in 7H9/ADC medium measured 7 to 14 days post inoculation by broth microdilution method. It is filed as functional.
The test system of series [6] is Mycobacterium tuberculosis. The series is described as follows: Antibacterial activity against cytochrome bd oxidase knockout GFP-fused Mycobacterium tuberculosis H37RvMA grown in GAST/Fe medium measured on day 7 and day 14 post inoculation by fluorescence plate reader assay. In kind it is functional.
Series [7] is described as follows: Kinetic solubility of the compound in pH 7.4 solution at 10 to 220 uM after 2 hrs by shake flask method. In kind it is physicochemical. The note with it: buffer, pH 7.4, 2 h, 220 µM.
The test system of series [8] is Mycobacterium tuberculosis. The series is described as follows: Antibacterial activity against wild type Mycobacterium tuberculosis H37Rv grown in GAST/Fe medium measured on day 14 post inoculation by broth microdilution method. It is filed as functional. The note with it: 336 h. In short, it runs like this: as §1
Series [9] deals with Liver. The series is described as follows: Metabolic stability in human liver microsomes assessed as compound remaining at 0.1 uM after 30 mins by LC-MS/MS analysis. It is filed as ADME, microsome. The note with it: 0.5 h. Summed up:
(§2)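 Compound at 0.1 μM incubated in duplicate with mouse, rat or pooled human liver microsomes (0.4 mg/mL) at 37 °C. Run with and without 1 mM NADPH, sampled at predetermined time points.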

In series [10] the test system is Liver. The series is described as follows: Metabolic stability in rat liver microsomes assessed as compound remaining at 0.1 uM after 30 mins by LC-MS/MS analysis. It is filed as ADME, microsome. The note with it: 0.5 h. In short, it runs like this: as §2
(Liver microsomes are a subcellular fraction often used to study metabolism.)

Series [11] has as its system Liver. The series is described as follows: Metabolic stability in mouse liver microsomes assessed as compound remaining at 0.1 uM after 30 mins by LC-MS/MS analysis. The note with it: 0.5 h. In kind it is ADME, microsome. Summed up:
as §2

Series [12] has as its system Mus musculus. The series can be described thus: Volume of distribution in C57/BL6 mouse at 5 mg/kg, iv measured up to 24 hrs post dose by LC-MS/MS analysis. The note with it: in vivo. In kind it is ADME, organism-based. Summed up: (§3)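 Male mice, 3 animals, not fasted, given an IV bolus in 10% DMSO, 50% propylene glycol/ethanol (4:1) and 40% polyethylene glycol or water. Blood sampled into heparinised tubes at 0.17, 0.5, 1, 3, 5, 8, 12 and 24 h, stored frozen, precipitated with ice-cold acetonitrile. Measured by LC-MS/MS with internal standards against blood-matrix calibration standards.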

Series [13] has as its system Mus musculus. The series is described as follows: Cmax in C57/BL6 mouse at 20 mg/kg, po measured up to 24 hrs post dose by LC-MS/MS analysis. Further details: dose 20 mg/kg, route oral. In kind it is ADME, organism-based. The note with it: in vivo. In short, it runs like this: (§4)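 Male mice, 3 per route, not fasted, free access to water. Oral dose given as aqueous suspension in 0.5% (w/v) hydroxypropyl methylcellulose with 0.4% (v/v) Tween 80. Blood drawn into heparinised tubes at 0.5, 1, 3, 5, 8, 12 and 24 h, kept below -15 °C, protein-precipitated with ice-cold acetonitrile. Quantified by LC-MS/MS against standards made in drug-free mouse blood.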

Series [14] concerns Mus musculus. The series can be described thus: Apparent elimination half life in C57/BL6 mouse at 20 mg/kg, po measured up to 24 hrs post dose by LC-MS/MS analysis. In kind it is ADME, organism-based. The note with it: in vivo. Summed up: as §4
The next series has as its system Plasma. The series can be described thus: Fraction unbound in human plasma at 5 uM pre-incubated for 1 hr by ultra-centrifugation and LC-MS/MS method. In kind it is ADME, cell-free. Summed up: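 Pooled human plasma spiked to 5 μM and pre-incubated 1 h at 37 °C. Duplicate aliquots ultracentrifuged 4 h at 37 °C; an unspun aliquot served as the total sample. Analyte measured by LC-MS/MS.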

Series [15] has as its system Mus musculus. The series can be described thus: Tmax in C57/BL6 mouse at 20 mg/kg, po measured up to 24 hrs post dose by LC-MS/MS analysis. In kind it is ADME, organism-based. The note with it: in vivo. In short, it runs like this:
as §4

In series [16] the test system is Mus musculus. The series is described as follows: AUC (0 to infinity) in C57/BL6 mouse at 5 mg/kg, iv measured up to 24 hrs post dose by LC-MS/MS analysis. The note with it: in vivo. It is filed as ADME, organism-based. On the set-up: dose 5 mg/kg, route intravenous, time infinity. In short, it runs like this: as §3
The test system of series [17] is Mus musculus. The series is described as follows: Apparent elimination half life in C57/BL6 mouse at 5 mg/kg, iv measured up to 24 hrs post dose by LC-MS/MS analysis. In kind it is ADME, organism-based. The note with it: in vivo. Summed up:
as §3

Series [18] has as its system Mus musculus. The series can be described thus: AUC (0 to infinity) in C57/BL6 mouse at 20 mg/kg, po measured up to 24 hrs post dose by LC-MS/MS analysis. In kind it is ADME, organism-based. Further details: dose 20 mg/kg, route oral, time infinity. The note with it: in vivo. In short, it runs like this: as §4
For series [19], the system named is Mus musculus. The series is described as follows: Oral bioavailability in C57/BL6 mouse at 20 mg/kg measured up to 24 hrs post dose by LC-MS/MS analysis. In kind it is ADME, organism-based. The note with it: in vivo. Summed up: as §4
[20] abbreviates: Mycobacterium tuberculosis, H37RvMA, read-out: MIC99.

≈ marks a conversion by molar mass, not a printed value.

In [1], `COc1ccc(NC(=O)c2cc(N(C)Cc3ccccc3)ncn2)cc1` had a logD at 3 h, 100 µM of 4.07. Moreover, in the series with Vero, the IC50 came to 287 µM. Moreover, the MIC99 in series [2] was over 20 µM; in series [4], 10 µM (≈ 3.48 µg/mL); in [5], 20 µM (≈ 6.97 µg/mL). Moreover, the solubility kinetic at 2 h in series [3] is under 5 µM.

Consider `CN(Cc1ccc(C(F)(F)F)cc1)c1cc(C(=O)NC2CCCCC2)ncn1`, for which the results for the MIC99 in series [2] (setting [20]) and in series [6] were over 125 µM and 12 µM (≈ 4.71 µg/mL), respectively. In series [7], the Kinetic_solubility stood at 5 µM.

With `CN(Cc1ccc(C(F)(F)F)cc1)c1cc(C(=O)Nc2ncn(C)n2)ncn1`, in the series with Vero, the IC50 is 28 µM. For the same compound, the MIC99 worked out at 10 µM (≈ 3.91 µg/mL) in [4] and 50 µM (≈ 19.6 µg/mL) in series [5]. In addition, in series [7], the Kinetic_solubility was found to be 173 µM.

Consider `CN(Cc1ccc(S(C)(=O)=O)cc1)c1cc(C(=O)Nc2ccccc2)ncn1`, for which the MIC99 in [2] (setting [20]) and in [6] was over 125 µM in each case. Also, the Kinetic_solubility in [7] was 10 µM.

`CN(Cc1ccc(F)cc1)c1cc(C(=O)Nc2ccccc2)ncn1`: the MIC99 amounted to 10 µM (≈ 3.36 µg/mL) in series [8], 1.56 µM (≈ 0.525 µg/mL) in series [4] and 6.25 µM (≈ 2.1 µg/mL) in series [5]. Moreover, the 50% inhibitory concentration (IC50) in the series on Vero stood at 297 µM. In series [7], the Kinetic_solubility is under 5 µM.

For `CN(Cc1ccc(F)cc1)c1cc(-c2nnc(-c3ccccc3)[nH]2)ncn1`, the IC50 with Vero amounted to 277 µM. For the same compound, the figures for the MIC99 in [4] and in [5] were 25 µM (≈ 9.01 µg/mL) and over 50 µM, respectively. The compound further showed a Kinetic_solubility in series [7] of under 5 µM.

In the case of `CN(Cc1ccc(C(F)(F)F)nc1)c1cc(C(=O)Nc2ccccc2)ncn1`, the values for the Stability in the series on Liver [9], with Liver [10] and with Liver [11] were 85%, 72% and 87%, respectively. The logD at 3 h, 100 µM in series [1] is 3.7. This compound came in with a Vd in the series with Mus musculus [12] of 0.7 L/kg. Besides, the concentration for half-maximal inhibition (IC50) in the series with Vero was found to be 258 µM. In addition, the Cmax in the series with Mus musculus [13] is 3.4 µM. The “betat1/2(app)” value in the series with Mus musculus [14] amounted to 7.2 h; in the series with Mus musculus [17], 0.7 h. The compound also displayed a Fu in the series with Plasma of 0.05%. Further, the Tmax in the series on Mus musculus [15] amounted to 4 h. Further, in series [3], the solubility kinetic at 2 h was under 5 µM. For the same compound, the results for the MIC99 in series [4] and in series [5] were 10 µM (≈ 3.87 µg/mL) and 37 µM (≈ 14.3 µg/mL), respectively. Further, the figures for the area under the curve (AUC) in the series on Mus musculus [16] and in the series on Mus musculus [18] were 1179 µM·min and 1999 µM·min, respectively. For the same compound, in the series on Mus musculus [19], the F was found to be 42%.
